{"data": "Assay results gathered from unrelated publications", "target": "Glycogen synthase kinase-3 beta (GSK3B, Homo sapiens, UniProt P49841)", "note": "Lines come from different studies, so protocols differ."}
{"Compound": "N#Cc1ccc(NC(=O)Nc2ccccc2)cc1", "observed": "cell-free assay", "technique": "competition with immobilised ligand", "concentration": "25 µM", "quantity": "remaining binding", "result": "100%"}
{"Compound": "CC#CC(=O)N1CCC[C@H]1c1nc(-c2ccc(C(=O)Nc3ccccn3)cc2)c2c(N)nccn12", "observed": "enzyme activity", "mode": "inhibitor", "concentration": "1 µM", "quantity": "inhibition", "result": "0%"}
{"Compound": "COc1ccc2oc(-c3ccc4nc(N)oc4c3)c/c(=N\\c3ccccc3NC(=O)CCN)c2c1", "observed": "binding", "concentration": "1 µM", "quantity": "remaining binding", "result": "106%"}
{"Compound": "CCCCC(=O)Nc1ccc(-c2ccc3ncn(CCC)c(=O)c3c2)cn1", "observed": "binding", "technique": "competition with immobilised ligand", "concentration": "0.5 µM", "quantity": "remaining binding", "result": "100%"}
{"Compound": "CC(C)S(=O)(=O)c1ccc2nccc(Nc3ccc4sc(C5CCCC5)nc4c3)c2c1", "observed": "enzyme activity", "mode": "inhibitor", "concentration": "1 µM", "quantity": "activity vs control", "result": "113%"}
{"Compound": "C1=C/COCc2cc(ccc2OCCN2CCCC2)Nc2nccc(n2)-c2cccc(c2)COC/1", "observed": "binding", "concentration": "0.1 µM", "quantity": "remaining binding", "result": "82%"}
{"Compound": "Cc1cc(O)c(-c2ccc([C@@H](C)CN(C)C)cc2)c2c1[nH]c(=O)c1sccc12", "observed": "enzyme activity", "mode": "inhibitor", "concentration": "0.1 µM", "setting": "lysate", "quantity": "inhibition", "result": "-0.958%"}
{"Compound": "CN1CCN(C(=O)c2ccc(NC(=O)Nc3ccc(N(C)c4ccnc(Nc5ccc(CS(C)(=O)=O)cc5)n4)cc3)cc2)CC1", "observed": "binding", "concentration": "1 µM", "quantity": "remaining binding", "result": "95%"}
{"Compound": "CC(=O)ON=C1C=CC(=C(C#N)c2ccccc2)C=C1", "observed": "enzyme activity", "mode": "inhibitor", "technique": "ADP detection", "concentration": "2 µM", "quantity": "activity vs control", "result": "88%"}
{"Compound": "C[C@H]1CC[C@H](n2c3cnccc3c3cnc(Nc4ccc5c(n4)CCN(C(=O)CO)C5)nc32)CC1", "observed": "cell-free assay", "concentration": "1 µM", "quantity": "remaining signal", "result": "72%"}
{"Compound": "C=CC(=O)N1CCC([C@@H]2CCNc3c(C(N)=O)c(-c4ccc(Oc5ccccc5)cc4)nn32)CC1", "observed": "enzyme activity", "mode": "inhibitor", "concentration": "1 µM", "quantity": "inhibition", "result": "16%"}
